In the library only some 1.7% were active in any assay of this set; here they are far more common.
TPT1 inhibitor: inhibitors of Candida albicans tRNA 2'-phosphotransferase TPT1 | recombinant caTPT1, FP RNA substrate dephosphorylation | inhibition, % at 5 µM | hit rate 0.81% among 300,000 | AID 1962;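 active = inhibition above the mean of all tested compounds plus 3 SD, set per screening campaign, cut at about 24% in these data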;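 note: plate controls were DMSO alone for no effect and ferristatin control at 100 nM for full effect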
IDE cell inh: inhibitors of human insulin-degrading enzyme in cells; P14735; HEK cells, FAbetaB cleavage, fluorescence polarization; inhibition, % at 5.59 µM; hit rate 0.41% among 320,000;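 active = percent inhibition above the average of all tested compounds plus 3 SD, set per screening campaign, cut at about 16% in these data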;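 note: IDE supplied by intact live HEK cells; FP after avidin binding of uncleaved biotin substrate so inhibition keeps polarization high; 0% = DMSO wells and 100% = 60 µM reference IDE inhibitor Ii1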
Rpn11 inh: inhibitors of human proteasome Rpn11; human 26S proteasome, Ub4-pepOG fluorescence polarization; 20S core pre-blocked with epoxomicin; O00487; inhibition, % at 20 µM; hit rate 0.59% among 360,000;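 active = inhibition at 20 µM, scaled to each plate's controls, above about 33%, limit read from the data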
HNF4A DNA FP: change in binding of human HNF4 alpha to DNA; HNF4a-FITC DNA binding, fluorescence polarization, 1 h; AID 1224865; P41235; hit rate 0.3% among 360,000; activity change, % at 10 µM; in the data active = activity change above about 30%, passing the limit was not always enough
IDE act: boosts human insulin-degrading enzyme activity in HEK cells. activation, % at 5.96 µM. FAbeta-B cleavage, fluorescence polarization; 0% vehicle, 100% cell-free pure enzyme wells. AID 493087. hit rate 0.073% among 340,000. P14735;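 active = activation above the mean of all tested compounds plus 3 SD, set per screening campaign, cut at about 17% in these data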
CSN deneddyl inh: CSN deneddylation inhibition; inhibition, % at 12.5 µM; hit rate 0.38% among 360,000; Q92905; Purified CSN, SCF-Nedd8-OG deneddylation, fluorescence polarization;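 active = pattern-corrected inhibition above about 35%, with an unprinted fluorescence ratio check between 0.5 and 1.5, limit read from the data, passing the limit was not always enough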;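 note: 0% = enzyme with substrate and 100% = substrate without enzyme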
Target sequence (Q92905 whole entry, looked up, one chain of several): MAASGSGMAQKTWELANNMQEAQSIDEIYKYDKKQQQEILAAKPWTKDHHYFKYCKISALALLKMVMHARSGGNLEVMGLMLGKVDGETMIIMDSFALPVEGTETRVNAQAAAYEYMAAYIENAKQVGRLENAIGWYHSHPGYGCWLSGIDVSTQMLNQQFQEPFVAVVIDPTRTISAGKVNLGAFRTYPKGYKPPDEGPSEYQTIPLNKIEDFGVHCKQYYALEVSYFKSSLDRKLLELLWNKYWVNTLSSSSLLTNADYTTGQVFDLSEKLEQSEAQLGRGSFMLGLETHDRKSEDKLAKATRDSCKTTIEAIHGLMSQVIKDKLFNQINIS
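Assay system: purified human Csn5 enzyme expressed in HEK293T cells; measure: % inhibition; also added: SCFSkp2-Nedd8OG substrate at 10 nM final; technique: fluorescence polarization; times: reaction 90 min, room temperature; medium: Tris buffer pH 7.5, NaCl, DTT, Tween-20, trehalose, ovalbumin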
Rpn11 confirm: confirmation of human proteasome Rpn11 inhibitors; shares compounds with Rpn11 inh; purified human 26S proteasome, Ub4-pepOG fluorescence polarization; proteasome pretreated with epoxomicin; inhibition, % at 20 µM; hit rate 29% among 1,900; AID 602318
MMP-2 counter-1: blocks human MMP-2, flagging nonselective RPN11 hits | shares compounds with Rpn11 inh | recombinant MMP-2, FRET peptide cleavage fluorescence | inhibition, % at 20 µM | hit rate 4% among 1,900;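 note: human MMP-2 activated beforehand with APMA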
Thrombin FP: blocks bovine thrombin, flagging nonselective RPN11 hits; shares compounds with Rpn11 inh; bovine thrombin cleavage of Ub4-pepOG, fluorescence polarization; inhibition, % at 20 µM; hit rate 13% among 1,900;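 active = mean inhibition at least 40% at 20 µM, or signal 3 deviations below plate average, so some actives read negative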;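 note: plate controls were thrombin with DMSO for no effect and buffer wells lacking thrombin for full effect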
CSN deneddyl val: validation of inhibitors of human CSN-mediated cullin deneddylation | shares compounds with CSN deneddyl inh | AID 720654 | Csn5 deneddylation of SCF-Nedd8OG, fluorescence polarization, 90 min | hit rate 62% among 540 | inhibition, % at 16.6 µM; in the data active = inhibition above about 50%;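 note: 0% = DMSO with enzyme and 100% = no enzyme wells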
MMP-2 counter-2: MMP-2 (human) inhibition, counter-screen for CSN hits. shares compounds with CSN deneddyl inh. recombinant MMP-2, FRET substrate fluorescence, 60 min. hit rate 33% among 540. inhibition, % at 16.6 µM;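 active = corrected plate-normalized z-score of 5 or more, or -5 or less, or inhibition of 15% or more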;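 note: plate controls were DMSO wells with enzyme for no effect and buffer wells lacking MMP-2 for full effect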
Thrombin cntr: blocks bovine thrombin in a CSN deneddylation counter-screen. bovine thrombin cleavage of Ub4-pepOG, fluorescence polarization. AID 720656. inhibition, % at 16.6 µM. hit rate 49% among 540. shares compounds with CSN deneddyl inh;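 active = inhibition at or above a set limit, with a fluorescence interference ratio between 0.5 and a set maximum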
HNF4A confirm: change in binding of human HNF4 alpha to DNA, retest | activity change, % at 12.5 µM | hit rate 99% among 210 | HNF4A-FITC DNA binding, fluorescence polarization, 1 h | shares compounds with HNF4A DNA FP; call rule not given here
An asterisk follows results filed as active; x = no result given; ! = repeats disagree. Cut-off read from the data, not from the text of the source, unless noted: active = inhibition above about 40%; inactive = the rest.

SMILES | TPT1 inhibitor | IDE cell inh | Rpn11 inh | HNF4A DNA FP | IDE act | CSN deneddyl inh | CSN deneddyl val | MMP-2 counter-2 | Thrombin cntr | others
CCCCn1c(=O)c(C=Nc2ccc(Cl)cc2)c(O)n(Cc2ccco2)c1=O | 12.1 | -4.3 | x | -0.8 | -3.9 | 7.5 | x | x | x
CN(C)[C@@H]1C(=O)C(C(N)=O)=C(O)[C@@]2(O)C(=O)C3=C(O)c4c(O)cccc4[C@@](C)(O)C3[C@H](O)C12 (stereo partly drawn) | -31.4 | -0.6 | x | -57.5 | -1.3 | 36.6*! | 88.8* | 8.7 | 13.2
CCCCN1C(=O)/C(=C/C=C/c2ccco2)C(=O)NC1=S | x | x | 145.8* | 37.6* | -0.5 | 89.0* | -60.0 | -5.0 | 67.0* | Rpn11 confirm=155.0*;MMP-2 counter-1=46.6*;Thrombin FP=142.8*
O=c1c2ccccc2nc(/C=C/c2ccc([N+](=O)[O-])o2)n1-c1ccc(O)cc1 | x | x | x | 177.2 | x | 49.6* | 65.4* | -0.5 | 45.7*
CCCCn1c(NS(=O)(=O)c2ccccc2)c(C(=O)OCC)c2nc3ccccc3nc21 | 2.2 | 11.2 | 8.3 | 1.2 | -7.3 | 62.6* | 103.0* | 6.7 | -32.0
CC[C@H]1CN2CC[C@@]3(C(=O)Nc4ccccc43)[C@@H]2C[C@@H]1/C(=C\OC)C(=O)OC | 1.4 | -0.1 | -6.9 | -5.5 | x | 0.2 | x | x | x
Cn1ncnc2c(=O)n(C)c(=O)nc1-2 | 3.1 | -3.2 | 16.6 | 111.7 | 3.4 | 74.1* | -21.3 | -6.8 | -37.0
CCCCn1c(NC(=O)c2ccc(Br)o2)c(C(=O)OCC)c2nc3ccccc3nc21 | 10.7 | 3.1 | 35.6 | 0.1 | -7.4 | 20.7 | x | x | x
COC(=O)C1=C(c2ccc(C(C)=O)cc2)C[C@@H]2CC[C@H]1N2C(=O)N1CCC(O)CC1 | x | 4.4 | -6.3 | -0.6 | -1.8 | 1.2 | x | x | x
CCc1nn2c(=O)c(F)c(N3CCNCC3)nc2s1 | x | x | -5.8 | -0.1 | x | -3.6 | x | x | x
Clc1cccc(N2Cc3cc(-c4ccccc4)ccc3-n3nncc3C2)c1 | x | x | 8.5 | -3.6 | x | 69.0* | 66.1* | 13.7 | 24.7*
COc1ccc(CN2Cc3cnnn3-c3ccccc3C2C#N)cc1 (stereo not drawn) | x | x | 3.6 | -1.3 | -12.2 | -0.3 | x | x | x
N=Cc1c(O)n(-c2cccc(Cl)c2)c(=O)[nH]c1=O | 5.2 | 6.0 | -1.0 | 3.1 | 1.0 | 3.8 | x | x | x
C=CCn1c(O)c(C=Nc2ccc(N(CC)CC)cc2)c(=O)[nH]c1=O | 23.1 | -4.4 | 13.6 | 7.8 | -2.3 | 6.3 | x | x | x
CC1=C(O)C(=O)C=C2C1=CC=C1C2(C)CCC2(C)C3CC(C)(C(=O)O)CCC3(C)CCC12C (stereo not drawn) | x | x | 12.3 | -6.6 | -17.0 | 42.0* | x | 9.6 | -1.0
O=c1[nH]c(=S)[nH]c(O)c1N=Nc1ccc2c(c1)OCO2 | 9.8 | 8.1 | 46.5* | 42.0* | -8.8 | 13.4 | x | x | x | Rpn11 confirm=17.2;MMP-2 counter-1=31.7;Thrombin FP=11.2;HNF4A confirm=45.7*
C[C@]12CCC3C(CC[C@H]4C[C@@H](O)CC[C@]34C)C1C/C(=N/O)[C@@H]2O (stereo partly drawn) | x | 2.9 | -0.8 | -1.4 | 2.8 | -0.8 | x | x | x
Cc1cc(N(CCCl)CCCl)ccc1C=Cc1ccncn1 | x | x | x | 66.7* | -25.6 | 40.7* | 53.3* | -22.8 | 36.9*
